This is a sample that favours compounds with a hit; in the whole collection about 1.8% have one here.
Hck-Nef inh: inhibitors of human Hck kinase activated by Nef; P08631; Recombinant Hck-YEEI plus Nef, Z-Lyte FRET kinase assay; inhibition, % at 20 µM; 220,000 tested, 0.68% active; AID 463187;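 active = Hck-Nef kinase inhibition above about 50%, limit read from the data; inactive = inhibition below that limit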;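 note: 0% = DMSO with Hck plus Nef and 100% = Hck alone without Nef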
Target sequence (P08631 whole entry, looked up): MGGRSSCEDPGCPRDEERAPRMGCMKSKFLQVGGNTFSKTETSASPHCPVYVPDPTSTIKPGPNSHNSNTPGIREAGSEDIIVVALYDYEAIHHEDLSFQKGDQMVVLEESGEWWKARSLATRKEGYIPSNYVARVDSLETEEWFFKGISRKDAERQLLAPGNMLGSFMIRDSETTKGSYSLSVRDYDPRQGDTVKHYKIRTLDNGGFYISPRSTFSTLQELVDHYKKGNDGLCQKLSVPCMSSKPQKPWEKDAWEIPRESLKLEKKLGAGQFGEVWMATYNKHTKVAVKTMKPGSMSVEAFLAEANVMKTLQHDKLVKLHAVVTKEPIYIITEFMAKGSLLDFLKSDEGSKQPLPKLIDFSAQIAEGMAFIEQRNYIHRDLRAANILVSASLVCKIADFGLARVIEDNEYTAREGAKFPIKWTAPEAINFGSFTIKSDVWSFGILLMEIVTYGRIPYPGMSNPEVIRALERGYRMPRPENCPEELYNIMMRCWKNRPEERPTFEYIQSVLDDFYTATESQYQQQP
RanGTP-Impb inh: disruptors of Ran-importin-beta complex formation – biochemical, FRET, CFP-Ran, YFP-importin-beta, homogeneous, primary screen; cell-free CFP-Ran/YFP-importin-beta FRET ratio; inhibition, % (no concentration beside the values); 300,000 tested, 1.1% active; AID 2216;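 active = more than half of the replicate wells show a fall in the fluorescence ratio signal beyond about 16%, limit read from the data, passing the limit was not always enough; inconclusive = exactly half of the replicate wells pass the set limit; inactive = fewer than half of replicates pass the limit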;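 note: 0% = DMSO wells and 100% = Ran loaded with GDP instead of GTP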
Runt-CBFb FRET: blocks binding of human RUNX1 Runt domain to CBFb; Q01196+Q13951; Cerulean-Runt/Venus-CBFb FRET ratio 530/480, 1 h; inhibition, % at 20 µM; 220,000 tested, 0.46% active;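 active = inhibition over about 50% at 20 µM in the single-dose screen, limit read from the data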;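 note: 0% = DMSO wells and 100% = excess unlabeled CBFb competitor control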
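Measured by: fluorescence energy transfer, 422 nm excitation, 530/480 nm emission; Assay system: Cerulean-Runt domain; Medium: Tris pH 7.5 buffer with BSA; Measure: loss of energy transfer signal; Controls: 5 µM unlabeled CBFb as full-inhibition high control; Incubation: protein complex preformed 1 h, compound exposure 1 h, room temperature, dark.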
Runt-SMMHC FRET: blocks binding of human RUNX1 Runt domain to CBFb-SMMHC; AID 1434; Cerulean-Runt/Venus-CBFb-SMMHC FRET ratio 530/480, 1 h; inhibition, % at 20 µM; 220,000 tested, 0.74% active;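 active = mean inhibition across duplicate retests at 20 µM reaching about 50%, limit read from the data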;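 note: 0% = DMSO wells and 100% = wells with excess untagged CBFb-SMMHC; inhibitors lower the FRET ratio by blocking Runt binding to CBFb-SMMHC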
Numbers without * were called inactive; u = inconclusive; x = not tested or not shown; + = active, no number.

SMILES	Hck-Nef inh	RanGTP-Impb inh	Runt-CBFb FRET	Runt-SMMHC FRET
Cc1cccc(CN2CCC(CNC(=O)Cn3ncc4c([nH]c5ccccc54)c3=O)CC2)c1	x	2	x	x
O=C(Cc1nc2ccccc2s1)c1ccc(O)cc1O	2	0	36	114*
O=C(COc1ccc(Br)cc1)N(Cc1cccs1)C1CCS(=O)(=O)C1 (configuration not stated)	x	18*	x	x
Oc1ccc(-c2csc(Nc3ncccn3)n2)c(O)c1	25	u	3	-10
N#CC1=C(N)Oc2cc(N)ccc2C1c1cccnc1 (configuration not stated)	0	24*	-4	-4
CN1C(=O)C(Cc2cnc[nH]2)NC1=S (configuration not stated)	x	3	x	x
CC1=Nc2ccccc2/C1=C/c1sc(=N)n(-c2nccs2)c1O	1	23*	-42	-112
Cc1ccccc1CNC(=O)C(=O)NCCC1CCCCN1S(=O)(=O)c1cccs1 (configuration not stated)	x	0	x	x
N=c1oc2cc(O)ccc2cc1C(=O)Nc1ccccn1	115*	x	20	87*
CCOC(=O)C1=C(C)NC2=C(C(=O)CCC2)C1c1cc(OC)ccc1OC (configuration not stated)	13	6	0	-1
CCc1ccc(/C=C2\Oc3c(ccc(O)c3CN3CCN(C)CC3)C2=O)cc1	-18	u	-10	81*
O=C(O)c1ccc(N/N=C/C=C/c2ccccc2)cc1	26	85*	20	21
O=C(Nc1cccc(C(F)(F)F)c1)c1ccc2nc(-c3ccco3)c(-c3ccco3)nc2c1	4	47*	1	-13
N=C1/C(=C\c2ccc(-c3ccc(C(=O)O)cc3)o2)C(=O)N=C2SC=C(c3ccccc3)N12	103*	-5	-13	-50
COCCCn1c(=NC(=O)c2ccncc2)c(C#N)cc2c(=O)n3cccc(C)c3nc21	14	68*	48	62*
Cc1cccc2cc3c(nc12)-c1ccccc1C3=O	x	2	x	x
CN1/C(=C\C(=O)c2cccs2)C(C)(C)c2ccccc21	10	18*	48	86*
ClCC1NCC(c2ccccc2Cl)c2c1[nH]c1ccccc21 (configuration not stated)	23	6	1	7
O=[N+]([O-])c1cccc(Oc2cnccn2)c1	x	-4	x	x
CCOC(=O)N1CCN(C(=O)c2ccc(SC)cc2OC)CC1	14	-2	-1	-1
Cc1ccc(N(C)S(=O)(=O)c2ccc3c(c2)CC(C)N3C(=O)C2CC2)cc1 (configuration not stated)	x	51*	x	x
C/C(O)=c1/ccc2cccc3nc(C)nc1c23	-1	54*	-13	x
COc1ccc2nc(Nc3nc(C)c(C(C)=O)s3)sc2c1	-9	18*	11	42
Nc1c2c(nc3ccc(Br)cc13)N(c1ccccc1)CC2	3	x	26	-12
Cc1ccc2cc3c(NC(=O)C(C)C)nn(C)c3nc2c1	8	8	-2	-12
SMILES	Hck-Nef inh	RanGTP-Impb inh	Runt-CBFb FRET	Runt-SMMHC FRET
CC1(C)CC(=O)C=C(C(=O)N2CCCC(C(=O)c3cccc(Cl)c3)C2)O1 (configuration not stated)	24	-2	-4	0
COc1cc(NC(=O)CN2C(=O)CSc3ccc(S(=O)(=O)N4CCCC4)cc32)cc(OC)c1	x	5	x	x
CN1/C(=C\C(=O)Nc2ccc(Cl)cc2)C(C)(C)c2ccccc21	2	3	2	-14
Cc1cccc2cc(C#N)c(NCCCNS(=O)(=O)c3ccc(Cl)cc3)nc12	30	47*	31	74*
Cc1ccc2c3c(cccc13)-c1ccccc1C2=O	6	64*	19	63*
CCOC(=O)Cc1csc(NS(=O)(=O)c2ccc(F)cc2)n1	-1	5	-2	1
CCCCC1CCC(C(=O)NCc2ccc3c(c2)OCO3)CC1 (configuration not stated)	-2	92*	1	-1
COc1cccc(N2CC(=O)N(NC(=O)c3sc4nc(C)cc(C)c4c3N)CC2=O)c1	-3	16*	4	2
CCN(CC)CCNc1ncnc2c1[nH]c1ccc(OC)cc12	3	-3	x	x
CCNC(=S)N(Cc1cc2cc(C)cc(C)c2[nH]c1=O)C1CCCC1	3	1	34	3
COc1ccccc1NC(=O)CNC(=O)c1ccccc1C	-1	24*	1	0
Cc1ccc(-c2cn3nc(-c4ccccc4)c(-c4ccccc4)nc3n2)cc1	-24	90*	2	81
CC1(C)CC(=O)C2=C(C1)OC1=C(C(=O)CC(C)(C)C1)C2c1ccc(O)cc1O	0	93*	6	42
Cn1c(=O)c2c(ncn2CC(=O)N/N=C/C=C/c2ccccc2[N+](=O)[O-])n(C)c1=O	12	1	4	-2
c1ccc2c(NCCc3c[nH]c4ccccc34)c3ccccc3nc2c1	x	91*	x	x
CCCn1nc(C(=O)Oc2ccc3c(C)cc(=O)oc3c2)c2ccccc2c1=O	16	7	43	88*
O=C(Nc1ccc(-c2n[nH]c(=S)o2)cc1)c1ccccc1Br	x	-4	x	x
COc1ccc(NC(=O)c2cc3c(=O)n(C)c4ccccc4c3n2C)cc1OC	1	-5	4	-2
CC(=O)N1CCc2cc(S(=O)(=O)NC(CC(C)C)C(=O)N3CCCC3)ccc21 (configuration not stated)	x	-2	x	x
CC(=O)Nc1sc(N/N=C/c2ccccc2F)nc1-c1ccc(C)cc1	29	1	12	-14
COc1cc(CNc2ncn[nH]2)ccc1OCc1cccc(C)c1	-3	0	0	3
CC(C)(C)OC(=O)N1CCC(C(=O)NCC2CCCO2)CC1 (configuration not stated)	x	-1	x	x
CC(=O)Cc1nsc(NC(=O)c2ccc(-c3cc(C(F)(F)F)ccc3Cl)o2)n1	-2	1	-3	3
COc1cccc(C2=NOC(C(=O)N3CCc4ccccc4C3)C2)c1 (configuration not stated)	23	23*	x	-2
CCN(C(=O)CSc1nc(N)cc(=O)[nH]1)c1c(N)n(Cc2ccccc2)c(=O)[nH]c1=O	x	4	x	x
SMILES	Hck-Nef inh	RanGTP-Impb inh	Runt-CBFb FRET	Runt-SMMHC FRET
CC(=O)N(C)/C=C1\Sc2ccccc2C1=O	3	u	30	76*
O=C(Cc1ccc(Cl)cc1)Nc1ccc(-c2nnc(-c3ccco3)o2)cc1	4	-1	13	8
Cc1cc(NC(=O)c2ccc(F)cc2)n(C)n1	x	3	x	x
Cc1cccc(-c2nc(CS(=O)CC(=O)NCCc3ccc(Cl)cc3)c(C)o2)c1 (configuration not stated)	x	4	x	x
Cc1ccc(CNC(=O)C(=O)NCC2OCCCN2S(=O)(=O)c2ccc(F)cc2)cc1 (configuration not stated)	x	5	x	x
COc1cc(/C=C(\C#N)C(=O)Nc2cccc(C(=O)O)c2)ccc1OCc1ccc(F)cc1	x	4	x	x
CC1(c2ccc(OC(F)F)cc2)NC(=O)N(/N=C/c2c(O)ccc3ccccc23)C1=O (configuration not stated)	3	7	39	71*
COc1cc2oc3ccc(C#Cc4ccccn4)cc3c(=O)c2cc1OC	x	-2	x	x
CCC1CCCCN1C(=O)CCn1c(=O)oc2ccccc21 (configuration not stated)	x	-1	x	x
COc1ccc2nc(C)cc(SCC(=O)NNC(=O)COc3ccc(C)cc3)c2c1	-1	5	-4	-8
CCOc1ccc(NC(=O)CN(C)S(=O)(=O)c2ccc3c(c2)CCC(=O)N3)cc1	8	0	2	60*
